Experimental data collected from several papers.
CYP3A7: Cytochrome P450 3A7 (CYP3A7, Homo sapiens, UniProt P24462)

SMILES | tested on | test | test system | conditions | quantity | value
Cc1ncc2n1-c1ccc(Cl)cc1C(c1ccccc1F)=NC2 |  | metabolic stability | male rat, liver microsomes | 1 µM, 30 min | compound remaining | < 7%
O=S(=O)(O)C(F)(F)C(F)(F)C(F)(F)C(F)(F)C(F)(F)C(F)(F)F | CYP3A7 | enzyme activity, inhibitor |  | 10 µM, pH 7.4 | inhibition | 29.1%
CCCCCCCCCC(=O)O[C@@]12[C@H](OC(=O)c3ccccc3)[C@@H](C)[C@]3(O)[C@@H]4C=C(C)C(=O)[C@@]4(O)[C@H](O)C(CO)=C[C@H]3[C@@H]1C2(C)C | MT4 | cell growth or viability, ATP luminescence |  |  | CC50 | > 7 µM
O=S(=O)(O)C(F)(F)C(F)(F)C(F)(F)C(F)(F)C(F)(F)C(F)(F)C(F)(F)C(F)(F)F | CYP3A7 | enzyme activity, inhibitor, mass spectrometry |  |  | IC50 | 16.8 µM
COC(=O)N[C@H](C(=O)NN(CC[C@]1(Cc2ccccc2)C(=O)N([C@H]2c3ccccc3C[C@H]2O)C[C@@H]1O)Cc1ccc(Br)cc1)C(C)(C)C | MT4 | cell growth or viability, XTT |  | 5 days | CC50 | > 50 µM
N=c1c2c(-c3ccccc3)c(-c3ccccc3)n(Cc3ccccc3)c2ncn1[C@H]1CC[C@H](O)CC1 |  | metabolic stability | CD-1 mouse, hepatocytes | 1 µM, 4 h | compound remaining | 103%
CC[C@H](C)[C@H]1C(=O)N2CCC[C@H]2C(=O)O[C@H](C(C)(C)C)C[C@@H](C)C[C@H](O)C(C)(C)C2=N[C@@H](CCC(=O)N[C@@H](Cc3ccc(OC)cc3)C(=O)N(C)[C@@H](C)C(=O)N1C)CS2 |  | metabolic stability | female CD-1 mouse, liver microsomes | 1 µM, 0 h, pH 7.4 | compound remaining | 100%
CCCC/C=C/C=C/CC(=O)O[C@@]12[C@H](OC(=O)c3ccccc3)[C@@H](C)[C@]3(O)[C@@H]4C=C(C)C(=O)[C@@]4(O)[C@H](O)C(CO)=C[C@H]3[C@@H]1C2(C)C | MT4 | cell growth or viability, ATP luminescence |  |  | CC50 | > 7 µM
C=C(C)[C@@]1(O)[C@H](OC(=O)/C=C/C=C/C=C/CCC)[C@@H]2[C@@H]3O[C@]3(CO)[C@@H](O)[C@]3(O)C(=O)C(C)=C[C@H]3[C@@]2(O)[C@H](C)[C@H]1OC(=O)/C=C/c1ccc(O)c(OC)c1 | MT4 | cell growth or viability, ATP luminescence |  | 96 h | IC50 | > 0.034 µM
CC[C@H](C)[C@H]1C(=O)N2CCC[C@H]2C(=O)O[C@H](C(C)(C)C)C[C@@H](C)C[C@H](O)[C@H](C)C2=N[C@H](CCC(=O)N[C@@H](Cc3ccc(OC)cc3)C(=O)N(C)[C@@H](C)C(=O)N1C)CS2 |  | metabolic stability | female CD-1 mouse, liver microsomes | 1 µM, 0 h, pH 7.4 | compound remaining | 100%
C=C(C)[C@@]1(O)[C@H](OC(=O)/C=C/C=C/CCCCC)[C@@H]2[C@@H]3O[C@]3(CO)[C@@H](O)[C@]3(O)C(=O)C(C)=C[C@H]3[C@@]2(O)[C@H](C)[C@H]1OC(=O)/C=C/c1ccccc1 | MT4 | cell growth or viability, ATP luminescence |  | 96 h | IC50 | > 0.034 µM
O=C(O)C(F)(F)C(F)(F)C(F)(F)C(F)(F)C(F)(F)C(F)(F)C(F)(F)F | CYP3A7 | enzyme activity, inhibitor |  | 10 µM, pH 7.4 | inhibition | 16.3%
C=C(C)[C@@]12O[C@@]3(/C=C/C=C/C=C/CCC)O[C@@H]1[C@@H]1[C@@H]4O[C@]4(CO)[C@@H](O)[C@]4(O)C(=O)C(C)=C[C@H]4[C@@]1(O3)[C@H](C)[C@H]2OC(=O)/C=C/c1ccc(O)cc1 | MT4 | cell growth or viability, ATP luminescence |  | 96 h | IC50 | > 0.034 µM
COC(=O)N[C@H](C(=O)NN(CC[C@@]1(Cc2ccccc2)C(=O)N([C@H]2c3ccccc3C[C@H]2O)C[C@@H]1O)Cc1ccc(-c2ccncc2)cc1)C(C)(C)C | MT4 | cell growth or viability, XTT |  | 5 days | CC50 | > 50 µM
C=C(C)[C@]1(O)C[C@@H](C)[C@@]2(O)[C@@H]([C@H]3O[C@@]4([C@H](O)[C@]3(O)COC(=O)c3ccccc3)[C@@H](OC(=O)/C=C/C=C/C=C/CCC)[C@@H](C)C[C@@H]24)[C@H]1O | MT4 | cell growth or viability, ATP luminescence |  | 96 h | IC50 | > 0.034 µM
Cc1ncc2n1-c1ccc(Cl)cc1C(c1ccccc1F)=NC2 |  | metabolic stability | Sprague-Dawley rat, hepatocytes | 1 µM, 4 h | compound remaining | 0.3%
C=C(C)[C@@]12O[C@@]3(/C=C/C=C/C=C/CCC)O[C@@H]1[C@@H]1[C@@H]4O[C@]4(CO)[C@@H](O)[C@]4(O)C(=O)C(C)=C[C@H]4[C@@]1(O3)[C@H](C)[C@H]2OC(=O)c1ccccc1 | MT4 | cell growth or viability, ATP luminescence |  | 96 h | IC50 | > 0.034 µM
CCCCCC/C=C/CC(=O)O[C@@]12[C@H](OC(=O)c3ccccc3)[C@@H](C)[C@]3(O)[C@@H]4C=C(C)C(=O)[C@@]4(O)[C@H](O)C(CO)=C[C@H]3[C@@H]1C2(C)C | MT4 | cell growth or viability, ATP luminescence |  |  | CC50 | > 7 µM
C=C(C)[C@@]12O[C@@]3(/C=C/C=C/CCCCC)O[C@@H]1[C@@H]1[C@@H]4O[C@]4(CO)[C@@H](O)[C@]4(O)C(=O)C(C)=C[C@H]4[C@@]1(O3)[C@H](C)[C@H]2OC(=O)/C=C/c1ccc(O)c(OC)c1 | MT4 | cell growth or viability, ATP luminescence |  | 96 h | IC50 | > 0.034 µM
C#Cc1ccc2c(c1)C(c1ccccc1F)=N[C@@H](C)c1c(C(=O)OCC(F)(F)F)ncn1-2 |  | metabolic stability | mouse, liver microsomes | 20 min | compound remaining | < 5%
